In ChEMBL document CHEMBL1132718, “Design and synthesis of imidazoline derivatives active on glucose homeostasis in a rat model of type II diabetes. 2. Syntheses and biological activities of 1,4-dialkyl-, 1,4-dibenzyl, and 1-benzyl-4-alkyl-2-(4',5'-dihydro-1'H-imidazol-2'-yl)piperazines and isosteric analogues of imidazoline” (J Med Chem, 1999):

Experiments:
[1] = Partition coefficient (logP); assay type: physicochemical; conditions: octanol/water
[2] = test system: Rattus norvegicus; assay: Rate of glucose disappearance between 5 and 30 min after glucose administration with an intraperitoneal administration of 100 (umol/kg) to STZ rats; assay type: functional, organism-based
In short: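 Three-month-old male Wistar rats (250 g) made diabetic with streptozotocin 35 mg/kg iv. Single ip dose of 100 µmol/kg, then IVGTT with glucose 0.5 g/kg iv. K is the rate of glucose disappearance between 5 and 30 min after the glucose load. Expressed as percent variation between treated and untreated diabetic rats, relative to nondiabetic controls. 4–8 rats per compound, ±SEM.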

[3] = test system: Rattus norvegicus; assay: Percent of variation of glycemia value 30 mins after glucose administration with a peroral administration of 100 umol/kg to STZ rats; assay type: functional; design: unit: %
In short: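 Oral (po) dosing at 100 µmol/kg in STZ rats (male Wistar, 3 months old, 250 g, streptozotocin 35 mg/kg iv), followed by IVGTT with glucose 0.5 g/kg iv. G30 (glycemia 30 min after the glucose load) is expressed as percent variation between treated and untreated STZ rats, relative to nondiabetic controls.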

[4] = test system: Rattus norvegicus; assay: Percent of variation of glycemia value 30 mins after glucose administration by intraperitoneal dose of 100 uM/Kg to STZ rats compared to untreated rats; assay type: functional; design: unit: %
In short: (§1)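 STZ-diabetic rats: 3-month-old male Wistar (250 g) given streptozotocin 35 mg/kg iv. Single ip dose of 100 µmol/kg, then iv glucose 0.5 g/kg for IVGTT. Read-outs: ΔG (glycemia increment over baseline integrated over 30 min), G30 (glycemia at 30 min), K (disappearance rate 5–30 min). Expressed as percent variation versus untreated STZ rats, normalized to nondiabetic controls; 4–8 rats per compound, ±SEM.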

[5] = test system: Rattus norvegicus; assay: Incremental glycemia values over baseline integrated over 30 min after glucose administration (iv) at a concentration 0.5 g/kg; assay type: functional; design: unit: %; in short: as §1

Row | logP [1] | Structure (SMILES) | K [2] | G30 [3] | G30 [4] | Delta G [5]
1 |  | C/N=C(/N)C1CN(C(C)C)CCN1C(C)C (configuration not stated) | 62 |  | 77 | 43
2 |  | c1ccc(CN2CCN(Cc3ccccc3)C(CC3=NCCN3)C2)cc1 (configuration not stated) | 49 |  | 0 | 
3 |  | C/N=C(/N)C1CN(Cc2ccccc2)CCN1Cc1ccccc1 (configuration not stated) | 60 |  | 62 | 50
4 |  | CC(C)CN1CCN(C)CC1C1=NCCN1 (configuration not stated) | 55 |  | 48 | 113
5 |  | CC(C)N1CCN(c2ccccc2)C(C2=NCCN2)C1 (configuration not stated) | 102 |  | 91 | 11
6 |  | N=C(N)C1CN(Cc2ccccc2)CCN1Cc1ccccc1 (configuration not stated) | 65 |  | 65 | 55
7 |  | CC(C)CN1CCN(C)C(C2=NCCN2)C1 (configuration not stated) | 42 |  | 21 | 40
8 | 3.22 | CCC(C)CN1CCN(CC(C)CC)C(C2=NCCN2)C1 (configuration not stated) | 82 | 4.3 | 83 | 104
9 |  | CN1CCN(c2ccccc2Cl)CC1C1=NCCN1 (configuration not stated) | 60 |  | 17 | 10
10 |  | c1ccc(C(CC2=NCCN2)c2ccccn2)cc1 (configuration not stated) [MIDAGLIZOLE] |  |  | 121 | 32
11 |  | CN1CCN(Cc2ccccc2Cl)C(C2=NCCO2)C1 (configuration not stated) | 0 |  | 0 | 8
12 |  | CN1CCN(Cc2ccc(Cl)cc2Cl)C(c2ncc[nH]2)C1 (configuration not stated) | 37 |  | 14 | 0
13 |  | CN1CCN(Cc2ccc(Cl)cc2Cl)C(C2=NCCCN2)C1 (configuration not stated) | 38 |  | 30 | 47
14 | 2.21 | CN1CCN(Cc2ccc(Cl)cc2Cl)C(C2=NCCN2)C1 (configuration not stated) |  | 64 | 112 | 105
15 |  | CC(C)(C)CN1CCN(CC(C)(C)C)C(C2=NCCN2)C1 (configuration not stated) | 67 |  | 81 | 54
16 |  | C1CNC(C2CN(C(C3CC3)C3CC3)CCN2C(C2CC2)C2CC2)=N1 (configuration not stated) | 41 |  | 89 | 24
17 |  | CC(C)N1CCN(C(C)C)C(CC2=NCCN2)C1 (configuration not stated) | 79 |  | 0 | 27
18 | 1.15 | CC(C)N1CCN(C(C)C)C(C2=NCCN2)C1 (configuration not stated) | 47 | 73 | 89 | 138
19 |  | CN1CCN(Cc2ccc(Cl)cc2Cl)C(CC2=NCCN2)C1 (configuration not stated) | 91 |  | 42 | 19
20 | 2.18 | CC(C)CN1CCN(CC(C)C)C(C2=NCCN2)C1 (configuration not stated) | 79 | 66 | 89 | 141
21 |  | C=CCN1CCN(CC=C)C(C2=NCCN2)C1 (configuration not stated) | 35 |  | 30 | 19
22 |  | C1CCC(N2CCN(C3CCCC3)C(C3=NCCN3)C2)C1 (configuration not stated) | 23 |  | 103 | 58
23 |  | CN1CCN(Cc2ccc(Cl)cc2Cl)C(C2=NCCN2C)C1 (configuration not stated) | 64 |  | 75 | 24
24 |  | CN1CCN(c2ccccc2)C(C2=NCCN2)C1 (configuration not stated) | 39 |  | 28 | 6
25 |  | c1ccc2c(c1)OCC(C1=NCCN1)O2 (configuration not stated) [IDAZOXAN] | 79 |  | 48 | 8
26 |  | C=C(C)CN1CCN(CC(C)C)C(C2=NCCN2)C1 (configuration not stated) | 76 |  | 41 | 53
27 |  | CN1CCN(C(C2CC2)C2CC2)C(C2=NCCN2)C1 (configuration not stated) | 47 |  | 55 | 101
28 |  | CC(C)N1CCN(c2ccccc2)CC1C1=NCCN1 (configuration not stated) | 60 |  | 15 | 0
29 |  | COc1ccccc1CN1CCN(C)CC1CC1=NCCN1 (configuration not stated) | 53 |  | 36 | 31

Row | Structure (SMILES) | logP [1] | K [2] | G30 [3] | G30 [4] | Delta G [5]
30 | C=C(C)CN1CCN(CC(=C)C)C(C2=NCCN2)C1 (configuration not stated) | 1.45 | 117 | 0 | 96 | 116
31 | C=CCN1CCN(CC(C)C)C(C2=NCCN2)C1 (configuration not stated) | 1.3 | 61 | 23 | 55 | 115
